Several values for one entry are separate records, joined by “and”; a condition that tells them apart may be missing. Equal values may be shown once. Activity calls are given as the source filed them.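 Rule for the calls: active = IC50 at or below 10 µM; inactive = IC50 above 10 µM.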

We go through 25 compounds from PubChem BioAssay AID624340 (The Scripps Research Institute Molecular Screening Center, 2012).

Insulin-degrading enzyme (Homo sapiens), sequence (P14735 whole entry, looked up): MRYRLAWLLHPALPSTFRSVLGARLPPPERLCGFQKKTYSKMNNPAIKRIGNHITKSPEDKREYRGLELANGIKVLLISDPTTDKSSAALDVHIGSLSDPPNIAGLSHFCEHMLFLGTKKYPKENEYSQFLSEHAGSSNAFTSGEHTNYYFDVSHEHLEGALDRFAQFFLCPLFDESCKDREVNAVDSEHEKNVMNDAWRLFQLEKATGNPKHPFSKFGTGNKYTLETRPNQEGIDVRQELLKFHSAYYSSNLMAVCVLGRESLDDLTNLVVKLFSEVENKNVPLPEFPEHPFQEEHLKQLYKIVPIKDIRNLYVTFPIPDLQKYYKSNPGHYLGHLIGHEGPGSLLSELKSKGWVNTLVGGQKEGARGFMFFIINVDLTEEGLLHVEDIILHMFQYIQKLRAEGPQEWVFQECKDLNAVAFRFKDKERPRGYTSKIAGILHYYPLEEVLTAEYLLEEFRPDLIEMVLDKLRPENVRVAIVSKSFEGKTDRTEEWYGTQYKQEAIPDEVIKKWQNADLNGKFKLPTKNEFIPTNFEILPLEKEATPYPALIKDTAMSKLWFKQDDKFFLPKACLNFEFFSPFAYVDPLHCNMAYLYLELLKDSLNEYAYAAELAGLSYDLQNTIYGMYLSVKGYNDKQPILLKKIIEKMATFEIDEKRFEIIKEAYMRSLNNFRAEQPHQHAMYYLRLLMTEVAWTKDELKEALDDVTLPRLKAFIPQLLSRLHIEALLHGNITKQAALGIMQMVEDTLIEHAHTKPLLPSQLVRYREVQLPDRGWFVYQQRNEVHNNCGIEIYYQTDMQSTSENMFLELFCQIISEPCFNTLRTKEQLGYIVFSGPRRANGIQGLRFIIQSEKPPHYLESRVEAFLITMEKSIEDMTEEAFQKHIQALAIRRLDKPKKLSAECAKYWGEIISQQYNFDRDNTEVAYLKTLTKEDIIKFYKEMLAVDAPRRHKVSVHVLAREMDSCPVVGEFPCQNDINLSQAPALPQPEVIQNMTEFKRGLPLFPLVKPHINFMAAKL

The test concerns the target Insulin-degrading enzyme (Homo sapiens) (UniProt P14735). The test can be described thus: IDE inhibition with fluorogenic peptide, late-stage follow-up, artefact control for IDE inhibitor project, biochemical, FRET1 substrate, fluorescence, round 2 (AID 624340). The conditions noted are these: recombinant WT IDE. The procedure, abridged:
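Read-out basis – IC50 from sigmoidal fit of initial-rate percent activity · Test system – recombinant WT IDE · Repeats – triplicate · Buffer or medium – pH 7.4 HEPES, NaCl, MgCl2, BSA buffer · Schedule – kinetic read every 2 min over 2 h, 22 °C · Control set – DMSO-only wells as 100%, no-enzyme wells as 0% · Signal – fluorescence at 335/385 nm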
For `COc1ccc(C(=O)N2CCN(C(=O)COc3ccc(C)cc3)CC2)cc1OC`, the IC50 was > 100 µM (inactive).
In the case of `O=C(c1ccc(OCC2CCCO2)cc1)N1CCN(C(=O)C2COc3ccccc3O2)CC1` (stereo not given) it was > 100 µM (inactive).
Regarding `COc1ccc(C(=O)N2CCN(C(=O)C(c3ccccc3)c3ccccc3)CC2)cc1OC`, the IC50 was > 100 µM (inactive).
Turning to `COc1ccc(C(=O)N2CCN(C(=O)C3CC(=O)N(c4ccccc4)C3)CC2)cc1OC` (stereo not given), the IC50 was > 100 µM (inactive).
With `CC(=O)Nc1ccccc1C(=O)N1CCN(C(=O)C2COc3ccccc3O2)CC1` (stereo not given), the IC50 result is “inactive”.
With `COc1cc(C(=O)N2CCN(C(=O)C3COc4ccccc4O3)CC2)cc(Cl)c1OC` (stereo not given), the IC50 is > 100 µM (inactive).
To `COc1ccc(C(=O)N2CCN(C(=O)COc3ccc(Cl)cc3)CC2)cc1OC` belongs > 100 µM (inactive); to `c1coc(Cn2c(SCc3nc4ccccc4[nH]3)nnc2-c2cnccn2)c1`, > 100 µM (inactive); to `Cc1ccc(COCc2nnc(SCc3nc4ccccc4[nH]3)n2Cc2ccco2)cc1`, > 100 µM (inactive).
In the case of `c1coc(Cn2c(SCc3nc4ccccc4[nH]3)nnc2-c2ccco2)c1` it was > 100 µM (inactive).
To `Cc1nc(COc2ccc(C(=O)N3CCN(C(=O)C4COc5ccccc5O4)CC3)cc2)cs1` (stereo not given) belongs > 100 µM (inactive); to `COc1ccc(OCC(=O)N2CCN(C(=O)c3ccc(OC)c(OC)c3)CC2)cc1`, > 100 µM (inactive).
In the case of `O=C(c1ccc(Oc2ccccc2)cc1)N1CCN(C(=O)C2COc3ccccc3O2)CC1` (stereo not given), the IC50 is > 100 µM (inactive).
For the compound `O=C(c1ccc(Oc2ccc(F)cc2)cc1)N1CCN(C(=O)C2COc3ccccc3O2)CC1` (stereo not given), the IC50 was > 100 µM (inactive).
To `COc1ccc(C(=O)N2CCN(C(=O)C3COc4ccccc4O3)CC2)cc1` (stereo not given) belongs 5.89 µM and > 100 µM (inactive).
In the case of `c1ccc(-c2nnc(SCc3nc4ccccc4[nH]3)n2Cc2ccco2)nc1`, the IC50 is > 100 µM (inactive).
To `c1ccc(-c2nnc(SCc3nc4ccccc4[nH]3)n2Cc2ccco2)cc1` belongs > 100 µM (inactive); to `Cc1ccc(-c2nnc(SCc3nc4ccccc4[nH]3)n2Cc2ccco2)cc1`, > 100 µM (inactive); to `COc1ccc(C(=O)N2CCN(C(=O)CCc3c[nH]c4ccccc34)CC2)cc1OC`, > 100 µM (inactive).
In the case of `COc1ccc(C(=O)N2CCN(C(=O)COc3ccccc3)CC2)cc1OC` it was > 100 µM (inactive); in that of `O=C(c1ccc2nc(C(F)(F)F)[nH]c2c1)N1CCN(C(=O)C2COc3ccccc3O2)CC1` (stereo not given), “inactive”.
As to `c1coc(Cn2c(SCc3nc4ccccc4[nH]3)nnc2-c2cccs2)c1`, the IC50 is > 100 µM (inactive).
To `COc1cccc(C(=O)N2CCN(C(=O)C3COc4ccccc4O3)CC2)c1` (stereo not given) belongs “inactive”; to `CCOc1ccc(C(=O)N2CCN(C(=O)C3COc4ccccc4O3)CC2)cc1` (stereo not given), > 100 µM (inactive); to `Clc1ccc(COCc2nnc(SCc3nc4ccccc4[nH]3)n2Cc2ccco2)cc1`, > 100 µM (inactive).
